Experimental data as given in ChEMBL document CHEMBL3259704, “Second generation steroidal 4-aminoquinolines are potent, dual-target inhibitors of the botulinum neurotoxin serotype A metalloprotease and P. falciparum malaria” (J Med Chem, 2014).
The source made the active and inactive calls. The calls are words filed in the database; no cut-off is given here.

What was measured:
[1] = target: Botulinum neurotoxin type A (Clostridium botulinum, UniProt P0DPI0); assay: Inhibition of Clostridium botulinum recombinant BoNT/A light chain using N-terminal acetylated, C-terminal aminated SNAP-25 (187-203) as substrate by reverse-phase HPLC analysis
Procedure, shortened: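 Same HPLC LC cleavage assay (pH 7.3 HEPES/Tween, BSA, excess Zn, 37 °C). […] Ki comes from velocity versus substrate at several inhibitor levels, globally fit to a competitive model.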

HepG2 = assay: Cytotoxicity against human HepG2 cells assessed as cell viability after 48 hrs by MTT assay; type: cell-based; conditions: HepG2, 48 h
Plasmodium falciparum [2] = assay: Antimalarial activity against CQ, MFQ-susceptible Plasmodium falciparum D6 clone Sierra 1/UNC isolate assessed as inhibition of parasite proliferation by MSF assay; type: functional, organism-based
Procedure, shortened: (§1)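 SYBR Green I fluorescence (MSF) microtiter drug-sensitivity assay: malarial DNA content is the measure of in vitro parasite proliferation. Resistance index is the IC90 ratio of the resistant strain to D6.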

Plasmodium falciparum [3] = assay: Resistance index, ratio of IC90 for CQ, MFQ-resistant Plasmodium falciparum TM91C235 clone Southeast asian isolate to IC90 for CQ, MFQ-susceptible Plasmodium falciparum D6 clone Sierra 1/UNC isolate; type: functional; procedure, shortened: as §1
Mus musculus = assay: Toxicity in ICR mouse infected with Plasmodium berghei assessed as tissue damage at 40 to 160 mg/kg/day, po administered on day 3, 4 and 5 post-infection; type: organism-based; design: route oral; conditions: in vivo
[4] = target: Botulinum neurotoxin type A (Clostridium botulinum) (UniProt P0DPI0); assay: Inhibition of Clostridium botulinum recombinant BoNT/A light chain using N-terminal acetylated, C-terminal aminated SNAP-25 (187-203) as substrate at 20 uM by reverse-phase HPLC analysis
Procedure, shortened: (§2)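 Recombinant BoNT/A LC with SNAP-25 187–203 peptide substrate in 40 mM HEPES–0.05% Tween, pH 7.3, with 0.5 mg/mL BSA and 50 μM excess Zn, at 37 °C. Quenched with TFA; reverse-phase HPLC product/substrate peak areas give percent inhibition, run in duplicate.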

PBMC = assay: Cytotoxicity against human PBMC assessed as inhibition of cell survival after 72 hrs; type: cell-based
Procedure, shortened: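 PBMC from heparinized healthy-donor blood (Histopaque) in RPMI-1640 with 10% FCS and PHA stimulation, 200 000 cells/well, with compounds in DMSO, 72 h at 37 °C, 6% CO2.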

[5] = Half life in human liver microsomes; type: ADME; conditions: liver microsomes
Plasmodium berghei = assay: Antimalarial activity against Plasmodium berghei infected in ICR mouse assessed as host survival at 40 to 160 mg/kg/day, po administered on day 3, 4 and 5 post-infection measured on day 13 after infection; type: functional, organism-based
Plasmodium falciparum [6] = assay: Antimalarial activity against CQ, MFQ-resistant Plasmodium falciparum TM91C235 clone Southeast asian isolate assessed as inhibition of parasite proliferation by MSF assay; type: functional, organism-based; procedure, shortened: as §1
[7] = Selectivity index, ratio of IC50 for human HepG2 cells to IC50 for CQ, MFQ-resistant Plasmodium falciparum TM91C235 clone Southeast asian isolate; type: toxicity, cell-based; conditions: read-out: Ratio IC50
[8] = Half life in mouse liver microsomes; type: ADME; conditions: liver microsomes
Plasmodium falciparum [9] = assay: Resistance index, ratio of IC90 for CQ-resistant, MFQ-susceptible Plasmodium falciparum W2 clone Indochina 1 isolate to IC90 for CQ, MFQ-susceptible Plasmodium falciparum D6 clone Sierra 1/UNC isolate; type: functional; procedure, shortened: as §1
[10] = Selectivity index, ratio of IC50 for human HepG2 cells to IC50 for CQ-resistant, MFQ-susceptible Plasmodium falciparum W2 clone Indochina 1 isolate; type: toxicity, cell-based; conditions: read-out: Ratio IC50
Plasmodium falciparum [11] = assay: Antimalarial activity against CQ-resistant, MFQ-susceptible Plasmodium falciparum W2 clone Indochina 1 isolate assessed as inhibition of parasite proliferation by MSF assay; type: functional, organism-based; procedure, shortened: as §1
[12] = Selectivity index, ratio of IC50 for human HepG2 cells to IC50 for CQ, MFQ-susceptible Plasmodium falciparum D6 clone Sierra 1/UNC isolate; type: toxicity, cell-based; conditions: read-out: Ratio IC50
[13] = target: Botulinum neurotoxin type A (Clostridium botulinum) (UniProt P0DPI0); assay: Inhibition of Clostridium botulinum recombinant BoNT/A light chain using N-terminal acetylated, C-terminal aminated SNAP-25 (187-203) as substrate at 10 uM by reverse-phase HPLC analysis; procedure, shortened: as §2
[14] = target: Botulinum neurotoxin type A (Clostridium botulinum) (UniProt P0DPI0); assay: Inhibition of Clostridium botulinum BoNT/A-mediated SNAP-25 cleavage in chicken embryo neurons assessed as intact SNAP-25 level at […] preincubated for 45 mins followed by co-incubation with BoNT/A for 3.5 hrs by western blot analysis; design: scale not given: the % may be the effect or the level left
[15] = target: Botulinum neurotoxin type A (Clostridium botulinum) (UniProt P0DPI0); assay: Inhibition of Clostridium botulinum BoNT/A-mediated SNAP-25 cleavage in chicken embryo neurons assessed as intact SNAP-25 level at […] preincubated for 45 mins followed by co-incubation with BoNT/A for 3.5 hrs by western blot analysis in presence of 25 uL of 100 nM antibiotic bafilomycin; design: scale not given: the % may be the effect or the level left
[16] = target: Botulinum neurotoxin type A (Clostridium botulinum) (UniProt P0DPI0); assay: Inhibition of Clostridium botulinum BoNT/A-mediated SNAP-25 cleavage in chicken embryo neurons assessed as intact SNAP-25 level at […] preincubated for 45 mins followed by co-incubation with BoNT/A for 3.5 hrs by western blot analysis in presence of 5 uL of 100 nM antibiotic bafilomycin; design: scale not given: the % may be the effect or the level left
Plasmodium falciparum [17] = assay: Resistance index, ratio of IC50 for CQ-resistant, MFQ-susceptible Plasmodium falciparum W2 clone Indochina 1 isolate to IC50 for CQ, MFQ-susceptible Plasmodium falciparum D6 clone Sierra 1/UNC isolate; type: functional
Plasmodium falciparum [18] = assay: Resistance index, ratio of IC50 for CQ, MFQ-resistant Plasmodium falciparum TM91C235 clone Southeast asian isolate to IC50 for CQ, MFQ-susceptible Plasmodium falciparum D6 clone Sierra 1/UNC isolate; type: functional

Chain of Botulinum neurotoxin type A (P0DPI0 2-448 limits assumed): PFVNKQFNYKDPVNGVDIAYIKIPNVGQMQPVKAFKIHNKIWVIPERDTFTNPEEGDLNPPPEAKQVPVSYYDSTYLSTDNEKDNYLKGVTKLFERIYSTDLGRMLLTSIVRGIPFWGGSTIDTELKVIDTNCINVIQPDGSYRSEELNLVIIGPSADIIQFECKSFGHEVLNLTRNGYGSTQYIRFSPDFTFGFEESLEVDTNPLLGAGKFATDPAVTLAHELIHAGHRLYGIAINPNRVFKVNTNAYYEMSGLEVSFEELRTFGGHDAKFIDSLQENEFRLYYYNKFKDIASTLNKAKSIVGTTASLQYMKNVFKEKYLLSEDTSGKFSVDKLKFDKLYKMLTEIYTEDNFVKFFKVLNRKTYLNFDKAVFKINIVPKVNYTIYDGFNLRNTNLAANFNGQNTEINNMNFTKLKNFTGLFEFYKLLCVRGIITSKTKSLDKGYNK
Chain of Botulinum neurotoxin type A (Clostridium botulinum) (P0DPI0 2-448 limits assumed): as above

SMILES: CC(=O)O[C@H]1C[C@H]2[C@@H]([C@H](OC(C)=O)C[C@@H]3C[C@H](N)CC[C@@]32C)[C@@H]2CC[C@H]([C@H](C)CCCN(C)CCNc3ccnc4cc(Cl)ccc34)[C@@]12C
- IC50 [1]: 1140 nM
- IC50 (HepG2): 14400 nM
- IC50 (Plasmodium falciparum [2]): 3.6 nM
- IC90 (Plasmodium falciparum [2]): 4.46 nM
- Ratio (Plasmodium falciparum [3]): 2.06
- Activity (Mus musculus): Non-toxic
- inhibition [4]: 89.5%
- IC50 (PBMC): 2590 nM
- half-life [5]: 1 h
- Activity (Plasmodium berghei): inactive
- IC50 (Plasmodium falciparum [6]): 6.18 nM
- IC90 (Plasmodium falciparum [6]): 9.2 nM
- selectivity ratio [7]: 2330
- half-life [8]: 1 h
- Ratio (Plasmodium falciparum [9]): 0.84
- selectivity ratio [10]: 4990
- IC50 (Plasmodium falciparum [11]): 2.88 nM
- IC90 (Plasmodium falciparum [11]): 3.74 nM
- selectivity ratio [12]: 4000

SMILES: CC(=O)O[C@H]1C[C@H]2[C@@H]([C@H](OC(C)=O)C[C@@H]3CC(NCCCNc4ccnc5cc(Cl)ccc45)CC[C@@]32C)[C@@H]2CC[C@H]([C@H](C)CCCNCCCNc3ccnc4cc(Cl)ccc34)[C@@]12C (mixture of isomers)
- Ki [1]: 171 nM
- IC50 (HepG2): 4680 nM
- IC50 (Plasmodium falciparum [2]): 143 nM
- inhibition [13]: Active
- inhibition [4]: 97.2%
- IC50 (Plasmodium falciparum [6]): 195 nM
- selectivity ratio [7]: 24
- selectivity ratio [10]: 43
- IC50 (Plasmodium falciparum [11]): 108 nM
- selectivity ratio [12]: 32

SMILES: CC(=O)O[C@H]1C[C@H]2[C@@H]([C@H](OC(C)=O)C[C@@H]3CC(NCCNc4ccnc5cc(Cl)ccc45)CC[C@@]32C)[C@@H]2CC[C@H]([C@H](C)CCCNCCNc3ccnc4cc(Cl)ccc34)[C@@]12C (some centres not stated)
- Ki [1]: 341 nM
- IC50 (HepG2): 3770 nM
- IC50 (Plasmodium falciparum [2]): 120 nM
- inhibition [13]: Active
- inhibition [4]: 96.5%
- IC50 (PBMC): 302 nM
- IC50 (Plasmodium falciparum [6]): 124 nM
- selectivity ratio [7]: 30
- selectivity ratio [10]: 38
- IC50 (Plasmodium falciparum [11]): 98.2 nM
- selectivity ratio [12]: 32

SMILES: CC(=O)O[C@H]1C[C@H]2[C@@H]([C@H](OC(C)=O)C[C@@H]3C[C@H](N(C)C)CC[C@@]32C)[C@@H]2CC[C@H]([C@H](C)CCCN(C)CCCNc3ccnc4cc(Cl)ccc34)[C@@]12C
- IC50 [1]: 1290 nM
- IC50 (HepG2): 5280 nM
- IC50 (Plasmodium falciparum [2]): 152 nM
- inhibition [4]: 86.9%
- half-life [5]: 1 h
- IC50 (Plasmodium falciparum [6]): 74.6 nM
- selectivity ratio [7]: 71
- half-life [8]: 1 h
- selectivity ratio [10]: 93
- IC50 (Plasmodium falciparum [11]): 57 nM
- selectivity ratio [12]: 35

SMILES: CC(=O)O[C@H]1C[C@H]2[C@@H]([C@H](OC(C)=O)C[C@@H]3C[C@H](N)CC[C@@]32C)[C@@H]2CC[C@H]([C@H](C)CCCNCCNc3ccnc4cc(Cl)ccc34)[C@@]12C
- IC50 [1]: 810 nM
- Ki [1]: 3220 nM
- IC50 (HepG2): 5610 nM
- IC90 (Plasmodium falciparum [2]): 176 nM
- Ratio (Plasmodium falciparum [3]): 1.25
- Activity [14]: 77%
- inhibition [4]: 89.3%
- IC50 (PBMC): 7880 nM
- Activity [15]: 81%
- IC50 (Plasmodium falciparum [6]): 147 nM
- IC90 (Plasmodium falciparum [6]): 220 nM
- selectivity ratio [7]: 38
- Ratio (Plasmodium falciparum [9]): 1.33
- selectivity ratio [10]: 35
- Activity [16]: 88%
- IC50 (Plasmodium falciparum [11]): 161 nM
- IC90 (Plasmodium falciparum [11]): 235 nM
- selectivity ratio [12]: 39

SMILES: CC(=O)O[C@H]1C[C@H]2[C@@H]([C@H](OC(C)=O)C[C@@H]3C[C@H](N(C)C)CC[C@@]32C)[C@@H]2CC[C@H]([C@H](C)CCCNCCNc3ccnc4cc(Cl)ccc34)[C@@]12C
- IC50 [1]: 1020 nM
- IC50 (HepG2): 14100 nM
- IC50 (Plasmodium falciparum [2]): 42.3 nM
- Ratio IC50 (Plasmodium falciparum [17]): 47
- inhibition [4]: 93.5%
- half-life [5]: 1 h
- IC50 (Plasmodium falciparum [6]): 32.4 nM
- selectivity ratio [7]: 435
- half-life [8]: 1 h
- Ratio IC50 (Plasmodium falciparum [18]): 0.77
- selectivity ratio [10]: 714
- IC50 (Plasmodium falciparum [11]): 19.7 nM
- selectivity ratio [12]: 333
